Legend:
Mus musculus [1] = test: (§1) In vivo inhibition of hormone-dependent MXT mammary tumor in mice; type: functional
How it was run: (§2)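 MXT tumor pieces (~2 mm3) implanted sc into female 8-week-old BDF1 mice, randomized into groups of 10. From day 1 after transplant, compound in olive oil given sc 3 times weekly (equimolar doses) for 6 weeks. Tumors excised and weighed. T/C % = treated/solvent-control tumor weight × 100 (mean of 10); uterus T/C also recorded.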

Mus musculus [2] = test: as §1; type: functional; how it was run: as §2; remark: listed apart in the source
[3] = molecular target: T1, Estrogen receptor (Mus musculus) (UniProt O08537+P19785); test: In vivo anti-estrogenic effect in immature mice at 0.5 ug; type: functional, organism-based
T1 sequence (O08537 whole entry, looked up): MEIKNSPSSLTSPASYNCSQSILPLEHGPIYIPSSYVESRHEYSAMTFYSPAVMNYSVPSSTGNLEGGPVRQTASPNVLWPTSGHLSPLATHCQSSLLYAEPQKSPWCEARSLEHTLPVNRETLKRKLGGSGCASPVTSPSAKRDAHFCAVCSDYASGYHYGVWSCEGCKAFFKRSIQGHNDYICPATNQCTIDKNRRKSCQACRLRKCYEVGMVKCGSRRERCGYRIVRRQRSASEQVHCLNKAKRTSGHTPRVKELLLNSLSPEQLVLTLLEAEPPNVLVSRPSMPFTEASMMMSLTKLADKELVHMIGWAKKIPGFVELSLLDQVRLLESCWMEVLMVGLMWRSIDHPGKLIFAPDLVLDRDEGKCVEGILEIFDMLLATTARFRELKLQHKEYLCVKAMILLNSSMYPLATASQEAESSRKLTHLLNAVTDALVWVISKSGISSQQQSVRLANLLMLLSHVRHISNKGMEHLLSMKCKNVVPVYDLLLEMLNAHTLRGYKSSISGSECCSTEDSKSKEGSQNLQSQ
T1 sequence (P19785 whole entry, looked up): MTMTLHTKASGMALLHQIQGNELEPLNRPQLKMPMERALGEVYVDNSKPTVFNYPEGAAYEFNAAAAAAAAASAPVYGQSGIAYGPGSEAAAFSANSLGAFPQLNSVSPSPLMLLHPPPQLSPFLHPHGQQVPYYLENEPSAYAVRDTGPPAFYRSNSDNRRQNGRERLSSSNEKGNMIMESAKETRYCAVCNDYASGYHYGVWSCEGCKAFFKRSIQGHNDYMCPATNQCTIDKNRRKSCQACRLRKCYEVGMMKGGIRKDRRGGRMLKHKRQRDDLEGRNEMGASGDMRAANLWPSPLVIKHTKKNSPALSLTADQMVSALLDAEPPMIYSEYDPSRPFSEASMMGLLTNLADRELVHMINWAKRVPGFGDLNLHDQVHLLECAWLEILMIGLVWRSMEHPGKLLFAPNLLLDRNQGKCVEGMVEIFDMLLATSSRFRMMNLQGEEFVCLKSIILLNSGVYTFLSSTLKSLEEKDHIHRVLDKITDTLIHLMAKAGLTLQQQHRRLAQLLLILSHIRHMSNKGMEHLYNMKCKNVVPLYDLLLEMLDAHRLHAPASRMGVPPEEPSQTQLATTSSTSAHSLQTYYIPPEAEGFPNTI
How it was run: (§3)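 Antiuterotrophic assay in immature female NMRI mice (10–12 g; 10 per group) with estrone-stimulated uterine growth. Test compound in olive oil given sc daily for 3 consecutive days. Uteri taken 24 h after the final dose, Bouin-fixed, dried and weighed. Antiestrogenic effect measured as inhibition of the estrone-driven uterine growth.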

[4] = molecular target: T1, Estrogen receptor (Mus musculus); test: […] estrogenic effect in immature mice at 500 ug; type: functional
How it was run: (§4)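 Uterotrophic assay in immature female NMRI mice (10–12 g at start; 10 per group). Test compound in olive oil given sc daily for three consecutive days. Uteri removed 24 h after the last injection, fixed in Bouin's solution, dried and weighed. Estrogenic effect read as stimulation of uterine growth.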

[5] = molecular target: T1, Estrogen receptor (Mus musculus); test: In vivo anti-estrogenic effect in immature mice at 100 ug; type: functional, organism-based; how it was run: as §3
[6] = molecular target: T1, Estrogen receptor (Mus musculus); test: […] estrogenic effect in immature mice at 1 ug; type: functional; how it was run: as §4
[7] = molecular target: T1, Estrogen receptor (Mus musculus); test: In vivo anti-estrogenic effect in immature mice at 5 ug; type: functional, organism-based; how it was run: as §3

Structure (SMILES)	T/C (Mus musculus [1]) [%]	T/C (Mus musculus [2]) [%]	inhibition [3] [%]	estrogenic effect [4] [%]	inhibition [5] [%]	inhibition [6] [%]	inhibition [7] [%]
CC/C(=C(/c1ccccc1)c1ccc(OC(C)=O)c(OC(C)=O)c1)c1ccc(OC(C)=O)cc1	22	113	–	–	–	–	–
CC/C(=C(/c1ccc(OC(C)=O)cc1)c1ccc(OC(C)=O)c(OC(C)=O)c1)c1ccccc1	44	99	0	–	–	–	–
CC/C(=C(\c1ccccc1)c1ccc(OCCN(C)C)cc1)c1ccccc1 [TAMOXIFEN]	10	92	–	–	–	–	–
CC/C(=C(/c1ccccc1)c1ccc(OC(C)=O)c(OC(C)=O)c1)c1ccc(OC(C)=O)c(OC(C)=O)c1	84	99	–	67	–	–	–
CCC(=C(c1ccc(OC(C)=O)c(OC(C)=O)c1)c1ccc(OC(C)=O)c(OC(C)=O)c1)c1ccccc1	134	107	–	13	54	–	–
CC/C(=C(/c1ccccc1)c1ccc(OC(C)=O)cc1)c1ccc(OC(C)=O)c(OC(C)=O)c1	2	183	–	–	–	–	–
CC/C(=C(\c1ccc(OC(C)=O)cc1)c1ccc(OC(C)=O)c(OC(C)=O)c1)c1ccccc1	23	125	38	–	–	–	–
CC/C(=C(/c1ccccc1)c1ccc(OC(C)=O)c(OC(C)=O)c1)c1cccc(OC(C)=O)c1	35	103	–	–	–	–	–
CC/C(=C(\c1ccccc1)c1ccc(OC(C)=O)c(OC(C)=O)c1)c1ccc(OC(C)=O)cc1	40	113	–	–	–	–	–
CC/C(=C(\c1ccccc1)c1ccc(OC(C)=O)cc1)c1ccc(OC(C)=O)c(OC(C)=O)c1	1	195	–	–	–	–	–
CC/C(=C(/c1ccccc1)c1cccc(OC(C)=O)c1)c1ccc(OC(C)=O)c(OC(C)=O)c1	2	123	–	61	–	–	–
CC/C(=C(\c1ccccc1)c1ccc(OC(C)=O)c(OC(C)=O)c1)c1cccc(OC(C)=O)c1	82	115	–	–	–	–	–
CCC(=C(c1ccc(OC(C)=O)cc1)c1ccc(OC(C)=O)c(OC(C)=O)c1)c1ccccc1	–	–	–	–	61	–	–
CC/C(=C(\c1ccccc1)c1ccc(OC(C)=O)c(OC(C)=O)c1)c1ccccc1	19	107	–	77	–	–	–
CC/C(=C(\c1ccccc1)c1ccc(OC(C)=O)c(OC(C)=O)c1)c1ccc(OC(C)=O)c(OC(C)=O)c1	75	90	–	77	–	–	–
CCC(=C(c1ccccc1)c1ccccc1)c1ccc(OC(C)=O)c(OC(C)=O)c1	9	115	–	–	–	18	–
CC/C(=C(/c1ccccc1)c1ccc(OC(C)=O)c(OC(C)=O)c1)c1ccccc1	17	106	–	66	–	–	–
CC/C(=C(\c1ccccc1)c1cccc(OC(C)=O)c1)c1ccc(OC(C)=O)c(OC(C)=O)c1	30	87	–	63	–	–	53

Reference: ChEMBL document CHEMBL1123328, “Catechol estrogens of the 1,1,2-triphenylbut-1-ene type: relationship between structure, estradiol receptor affinity, estrogenic and antiestrogenic properties, and mammary tumor inhibiting activities” (1986)
